# Data taken from ChEMBL document CHEMBL1212735, “Metronidazole resistance in Prevotella spp. and description of a new nim gene in Prevotella baroniae” (2010).
# Columns and labels:
# Format in all cases: functional
# [1] = test system: Prevotella bivia; experiment: Antimicrobial activity against slow growing colonies of Prevotella bivia LBP 78 deficient in nim gene assessed as inhibition of growth at 48 hrs by agar dilution method; settings: LBP 78, 48 h
# How it was run: (§1)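 Metronidazole MIC by agar dilution per CLSI M11-A7 on brucella agar with 5% sheep blood, hemin and vitamin K1. Plates incubated anaerobically at 35°C and read at 48 h, with a second reading after a further 72 h. B. fragilis ATCC 25285T and B. thetaiotaomicron ATCC 29741 served as controls. Done in duplicate; EUCAST breakpoints applied (S ≤4, R ≥8 μg/ml).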
# [2] = test system: Prevotella bivia; experiment: Antimicrobial activity against Prevotella bivia LBN 331 deficient in nim gene assessed as inhibition of growth at 48 hrs by agar dilution method; settings: LBN 331, 48 h
# How it was run: (§2)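 Metronidazole MIC by agar dilution (CLSI M11-A7) on brucella agar with 5% sheep blood, hemin and vitamin K1. Plates were read after 48 h at 35°C under anaerobic conditions. Susceptible was MIC ≤ 4 μg/ml and resistant MIC ≥ 8 μg/ml (EUCAST). B. fragilis ATCC 25285T and B. thetaiotaomicron ATCC 29741 were run as controls. Duplicate assays.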
# [3] = test system: Prevotella nanceiensis; experiment: Antimicrobial activity against slow growing colonies of Prevotella nanceiensis LBN 298 deficient in nim gene assessed as inhibition of growth at 48 hrs by agar dilution method; settings: Hoylesella nanceiensis, LBN 298, 48 h; how it was run: as §1
# [4] = test system: Prevotella bivia; experiment: Antimicrobial activity against Prevotella bivia LBN 330 deficient in nim gene assessed as inhibition of growth at 48 hrs by agar dilution method; settings: LBN 330, 48 h; how it was run: as §2
# [5] = test system: Prevotella baroniae; experiment: Antimicrobial activity against Prevotella baroniae LBN 475 expressing nim gene assessed as inhibition of growth at 48 hrs by agar dilution method; settings: Segatella baroniae, LBN 475, 48 h; how it was run: as §2
# [6] = test system: Prevotella bivia; experiment: Antimicrobial activity against slow growing colonies of Prevotella bivia LBP 52 deficient in nim gene assessed as inhibition of growth at 48 hrs by agar dilution method; settings: LBP 52, 48 h; how it was run: as §1
# [7] = test system: Prevotella nanceiensis; experiment: Antimicrobial activity against Prevotella nanceiensis LBN 297 deficient in nim gene assessed as inhibition of growth at 48 hrs by agar dilution method; settings: Hoylesella nanceiensis, LBN 297, 48 h; how it was run: as §2
# [8] = test system: Prevotella baroniae; experiment: Antimicrobial activity against Prevotella baroniae LBN 432 expressing nim gene assessed as inhibition of growth at 48 hrs by agar dilution method; settings: Segatella baroniae, LBN 432, 48 h; how it was run: as §2
# [9] = test system: Prevotella bivia; experiment: Antimicrobial activity against slow growing colonies of Prevotella bivia LBN 467 deficient in nim gene assessed as inhibition of growth at 48 hrs by agar dilution method; settings: LBN 467, 48 h; how it was run: as §1
# [10] = test system: Prevotella bivia; experiment: Antimicrobial activity against slow growing colonies of Prevotella bivia LBP 69 deficient in nim gene assessed as inhibition of growth at 48 hrs by agar dilution method; settings: LBP 69, 48 h; how it was run: as §1
# [11] = test system: Prevotella bivia; experiment: Antimicrobial activity against slow growing colonies of Prevotella bivia LBN 333 deficient in nim gene assessed as inhibition of growth at 48 hrs by agar dilution method; settings: LBN 333, 48 h
# How it was run: (§3)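 Slowly growing colonies inside the Etest inhibition zone, seen after prolonged incubation (an additional 72 h after the 48 h reading), were subcultured without antibiotic. They were then retested for metronidazole MIC by agar dilution on supplemented brucella blood agar under anaerobic conditions.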
# [12] = test system: Prevotella bivia; experiment: Antimicrobial activity against Prevotella bivia LBN 467 deficient in nimI gene assessed as inhibition of growth after three consecutive subcultures on compound free medium by agar dilution method
# How it was run: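 Resistance induction: bacterial suspensions were plated on supplemented brucella blood agar with rising metronidazole concentrations. Colonies from the highest concentration were tested by agar dilution. MIC was then redetermined after three consecutive subcultures on drug-free agar. Resistance counted as stable if the MIC held within ±1 dilution. Anaerobic growth at 37°C. Duplicate experiments.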
# [13] = test system: Prevotella baroniae; experiment: Antimicrobial activity against Prevotella baroniae LBN 432 expressing nimI gene assessed as inhibition of growth after several passages on plates containing increasing concentration of compound by agar dilution method; settings: Segatella baroniae
# How it was run: (§4)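 Induction of metronidazole resistance: bacterial suspensions inoculated onto brucella blood agar (5% sheep blood, hemin, vitamin K1) containing metronidazole at increasing concentrations, grown anaerobically at 37°C. Colonies growing at the highest concentration were retested for MIC by CLSI agar dilution on the same agar. Duplicate experiments.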
# [14] = test system: Prevotella bivia; experiment: Antimicrobial activity against Prevotella bivia LBN 332 deficient in nimI gene assessed as inhibition of growth after three consecutive subcultures on compound free medium by agar dilution method
# How it was run: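 Stability of induced resistance: metronidazole-selected isolates were subcultured three consecutive times on drug-free brucella blood agar (5% sheep blood, hemin, vitamin K1) under anaerobic conditions, then MIC was redetermined by CLSI agar dilution. Resistance was called stable if the MIC held within ±1 dilution. Duplicate experiments.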
# [15] = test system: Prevotella nanceiensis; experiment: Antimicrobial activity against Prevotella nanceiensis LBP 66 deficient in nim gene assessed as inhibition of growth at 48 hrs by agar dilution method; settings: Hoylesella nanceiensis, LBP 66, 48 h; how it was run: as §2
# [16] = test system: Prevotella bivia; experiment: Antimicrobial activity against Prevotella bivia LBP 78 deficient in nim gene assessed as inhibition of growth at 48 hrs by agar dilution method; settings: LBP 78, 48 h; how it was run: as §2
# [17] = test system: Prevotella bivia; experiment: Antimicrobial activity against slow growing colonies of Prevotella bivia LBN 336 deficient in nim gene assessed as inhibition of growth at 48 hrs by agar dilution method; settings: LBN 336, 48 h; how it was run: as §3
# [18] = test system: Prevotella nanceiensis; experiment: Antimicrobial activity against slow growing colonies of Prevotella nanceiensis LBP 66 deficient in nim gene assessed as inhibition of growth at 48 hrs by agar dilution method; settings: Hoylesella nanceiensis, LBP 66, 48 h; how it was run: as §1
# [19] = test system: Prevotella baroniae; experiment: Antimicrobial activity against Prevotella baroniae DSM 16972T expressing nimI gene assessed as inhibition of growth after several passages on plates containing increasing concentrations of compound by agar dilution method; settings: Segatella baroniae; how it was run: as §4
# [20] = test system: Prevotella bivia; experiment: Antimicrobial activity against slow growing colonies of Prevotella bivia LBN 330 deficient in nim gene assessed as inhibition of growth at 48 hrs by agar dilution method; settings: LBN 330, 48 h; how it was run: as §3
# [21] = test system: Prevotella bivia; experiment: Antimicrobial activity against Prevotella bivia LBN 332 deficient in nim gene assessed as inhibition of growth at 48 hrs by agar dilution method; settings: LBN 332, 48 h; how it was run: as §2
# [22] = test system: Prevotella bivia; experiment: Antimicrobial activity against Prevotella bivia LBN 350 deficient in nim gene assessed as inhibition of growth at 48 hrs by agar dilution method; settings: LBN 350, 48 h; how it was run: as §2
# [23] = test system: Prevotella baroniae; experiment: Antimicrobial activity against Prevotella baroniae LBN 475 expressing nimI gene assessed as inhibition of growth after several passages on plates containing increasing concentration of compound by agar dilution method; settings: Segatella baroniae; how it was run: as §4
# [24] = test system: Prevotella bivia; experiment: Antimicrobial activity against slow growing colonies of Prevotella bivia LBN 331 deficient in nim gene assessed as inhibition of growth at 48 hrs by agar dilution method; settings: LBN 331, 48 h; how it was run: as §3
# [25] = test system: Prevotella bivia; experiment: Antimicrobial activity against slow growing colonies of Prevotella bivia LBN 371 deficient in nim gene assessed as inhibition of growth at 48 hrs by agar dilution method; settings: LBN 371, 48 h; how it was run: as §1
# [26] = test system: Prevotella bivia; experiment: Antimicrobial activity against Prevotella bivia LBN 339 deficient in nim gene assessed as inhibition of growth at 48 hrs by agar dilution method; settings: LBN 339, 48 h; how it was run: as §2
# [27] = test system: Prevotella bivia; experiment: Antimicrobial activity against slow growing colonies of Prevotella bivia LBP 65 deficient in nim gene assessed as inhibition of growth at 48 hrs by agar dilution method; settings: LBP 65, 48 h; how it was run: as §1
smiles,measurement,setting,value
Cc1ncc([N+](=O)[O-])n1CCO [METRONIDAZOLE],MIC,[1],8 µg/mL
same,MIC,[2],2 µg/mL
same,MIC,[3],32 µg/mL
same,MIC,[4],2 µg/mL
same,MIC,[5],4 µg/mL
same,MIC,[6],16 µg/mL
same,MIC,[7],2 µg/mL
same,MIC,[8],2 µg/mL
same,MIC,[9],32 µg/mL
same,MIC,[10],8 µg/mL
same,MIC,[11],32 µg/mL
same,MIC,[12],> 256 µg/mL
same,MIC,[13],64 µg/mL
same,MIC,[14],> 256 µg/mL
same,MIC,[15],2 µg/mL
same,MIC,[16],4 µg/mL
same,MIC,[17],32 µg/mL
same,MIC,[18],8 µg/mL
same,MIC,[19],16 µg/mL
same,MIC,[20],16 µg/mL
same,MIC,[21],4 µg/mL
same,MIC,[22],2 µg/mL
same,MIC,[23],256 µg/mL
same,MIC,[24],16 µg/mL
same,MIC,[25],32 µg/mL
same,MIC,[26],2 µg/mL
same,MIC,[27],32 µg/mL
